Activity calls are given as the source filed them. No cut-off for these calls is given here.
Columns and labels:
[1] = AUC (0 to infinity) in ICR mouse at 30 mg/kg, po measured upto 48 hrs by LCMS/MS method; assay type: ADME, organism-based; design: dose 30 mg/kg, time infinity, route oral; conditions: in vivo
BV-2 [2] = assay: Antiinflammatory activity in mouse BV2 cells assessed as reduction in LPS-induced TNF-alpha production at 10 uM pretreated for 1 hr followed by LPS challenge and measured after 24 hrs by ELISA assay; assay type: functional, cell-based
[3] = Acute toxicity ICR mouse assessed as induction of abnormal behavior at 0 to 1000 mg/kg, po measured up to 14 days; assay type: organism-based; conditions: in vivo, 336 h
Procedure, shortened: (§1)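 Male ICR mice (22 days, 20–22 g), n = 5 per group, chow and water ad libitum, 12 h light/dark cycle. Single oral dose of 0, 100, 200, 500 or 1000 mg/kg in 0.5% CMC-Na. Observed continuously for the first 4 h, intermittently over the next 24 h, then occasionally to 14 days. Euthanized on day 14.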

BV-2 [4] = assay: Cytotoxicity activity in mouse BV2 cells assessed as reduction in cell viability up to 100 uM measured after 72 hrs incubation by MTT assay; assay type: cell-based; conditions: bv-2, 72 h
[5] = Acute toxicity ICR mouse assessed as induction of macroscopic abnormalities in kidney at 0 to 1000 mg/kg, po measured after 14 da; assay type: organism-based; conditions: in vivo; procedure, shortened: as §1
[6] = Acute toxicity ICR mouse assessed as induction of macroscopic abnormalities in heart at 0 to 1000 mg/kg, po measured after 14 days; assay type: organism-based; conditions: in vivo, 336 h; procedure, shortened: as §1
[7] = Antioxidant activity assessed as AAPH radical scavenging activity preincubated for 15 mins with fluorescein before AAPH addition and recorded every 2 mins for 160 mins by ORAC-FL assay; assay type: functional
Procedure, shortened: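 ORAC-FL assay in 75 mM PBS, pH 7.4. Compound was preincubated with fluorescein (20 nM final) for 15 min at 37 °C, then AAPH (18 mM final) was added. Fluorescence (ex 460/em 520 nm) was read every 2 min for 160 min. Net area under the decay curve, blank-normalized, is expressed as µM Trolox equivalents per µM compound. Duplicates, ≥3 independent assays.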

[8] = Acute toxicity ICR mouse assessed as effect on eating behavior at 0 to 1000 mg/kg, po measured up to 14 days; assay type: organism-based; conditions: in vivo, 336 h; procedure, shortened: as §1
Acetylcholinesterase = biological target: T1, Acetylcholinesterase (Mus musculus, UniProt P21836); assay: Inhibition of mouse brain AChE using acetylthiocholine iodide as substrate measured after 30 mins by Ellman's method; conditions: read-out: IC50
T1 sequence (P21836 whole entry): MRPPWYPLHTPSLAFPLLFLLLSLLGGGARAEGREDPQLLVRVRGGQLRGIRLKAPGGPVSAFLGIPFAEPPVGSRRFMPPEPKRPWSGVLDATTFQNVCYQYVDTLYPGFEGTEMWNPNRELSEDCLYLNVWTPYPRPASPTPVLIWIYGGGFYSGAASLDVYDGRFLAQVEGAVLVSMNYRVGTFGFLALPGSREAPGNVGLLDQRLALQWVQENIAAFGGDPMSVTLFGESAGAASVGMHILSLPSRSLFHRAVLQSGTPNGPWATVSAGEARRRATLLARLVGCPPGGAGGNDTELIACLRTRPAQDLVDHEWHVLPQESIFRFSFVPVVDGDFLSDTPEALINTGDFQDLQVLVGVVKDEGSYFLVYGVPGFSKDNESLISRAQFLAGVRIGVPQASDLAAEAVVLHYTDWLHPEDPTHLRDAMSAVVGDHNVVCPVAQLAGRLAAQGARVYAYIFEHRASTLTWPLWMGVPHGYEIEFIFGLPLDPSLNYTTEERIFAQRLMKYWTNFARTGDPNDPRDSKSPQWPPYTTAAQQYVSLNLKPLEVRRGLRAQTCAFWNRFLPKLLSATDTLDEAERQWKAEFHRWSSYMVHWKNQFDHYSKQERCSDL

Mus musculus = assay: Antialzheimer activity in ICR mouse model of scopolamine-induced cognitive deficit assessed as prolongation of scopolamine-induced latency at 10 to 30 mg/kg, po treated for 1 hr followed by scopolamine challenge for 30 mins by step-down passive avoidance test; assay type: functional, organism-based
Procedure, shortened: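 ICR mice, six weeks old, 18-22 g, either sex, n = 15/group. […] Step-down test used foot shock of 20 V, 0.5 mA, 2 s, with a training trial and a test 24 h later. Read-outs were latency to first step-down and number of shocks in 5 min. Mean ± SEM.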

[9] = Cytotoxicity in human SH-SY5Y cells assessed as reduction in cell viability after 72 hrs incubation by MTT assay; conditions: SH-SY5Y cells
BV-2 [10] = assay: Antiinflammatory activity in mouse BV2 cells assessed as reduction in LPS-induced IL-6 production at 10 uM pretreated for 1 hr followed by LPS challenge and measured after 24 hrs by ELISA assay; assay type: functional, cell-based
[11] = biological target: T2, Acetylcholinesterase (Mus musculus) (UniProt P21836); conditions: at 10 µM
T2 sequence (whole entry): T1 sequence (P21836 whole entry)

CCN(C)CCCCOc1ccc2c(=O)c(-c3ccc(OCCN4CCCCC4)cc3)coc2c1
AUC(0-inf) [1]: 352 ng·h/mL
Activity (BV-2 [2]): Active
Activity [3]: Non-Toxic
Activity (BV-2 [4]): Non-Toxic
Activity [5]: Non-Toxic
Activity [6]: Non-Toxic
Activity [7]: 0.01 equiv/µM
Activity [8]: Non-Toxic
IC50 (Acetylcholinesterase): 0.081 µM
Activity (Mus musculus): Dose-dependent effect
CC50 at 72 h [9]: > 100 µM
Activity (BV-2 [10]): Active
inhibition [11]: 92.8%

Source: ChEMBL document CHEMBL4433203, “Design, synthesis, and evaluation of isoflavone analogs as multifunctional agents for the treatment of Alzheimer's disease” (Eur J Med Chem, 2019)
